Test results from PubChem BioAssay.
Unmarked numbers belong to inactive results. Inconclusive results are not listed. Calls of active or inactive are those of the source.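 How the source made its calls, unless noted: active means RAM network inhibition above 8.4% in each of two replicates, 3 SD over the compound average; inconclusive means above 8.4% inhibition in only one replicate; inactive means 8.4% inhibition or less in each replicate.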

Experiments:
[1] = S. cerevisiae growth inhibition in permissive medium (OD615), pilot counter-assay for S. cerevisiae lifespan shortening project, permissive growth control (AID 705;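 active means growth inhibition above 25% in both replicates, a cutoff set 3 SD above the mean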); settings: OD615, 24 h, at 10 µM, active compounds read high
In short: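 Material: engineered DeaD yeast; compound dosing: one dose 10 µM, DMSO 0.25% final; measure: yeast growth inhibition indicated by reduced 24 h OD615; detection: OD615 turbidity read; incubation: cells pre-grown 4 h, then 24 h compound exposure, 30 °C humidified; medium: permissive synthetic complete medium with raffinose and galactose carbon sources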

[2] = S. cerevisiae growth inhibition in restrictive medium, OD615, pilot screen, restrictive growth control, yeast lifespan reduction project (AID 706;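 active means growth inhibition above a set limit, 3 SD over mean compound inhibition, in both replicates, cut at about 43% in these data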;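 further: modified DeaD lifespan yeast strain shifted to restrictive glucose medium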); settings: OD615, 48 h, at 10 µM, active compounds read high
In short: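 material = engineered S. cerevisiae DeaD strain | medium = glucose-based CSMM-D restrictive medium | times = 4 h pre-incubation, 48 h exposure at 30 °C | technique = OD615 absorbance reading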

[3] = doxorubicin toxicity protection in MRP-1 cells – H69AR cells, CellTiter-Glo, duplicate, MRP-1 activator project, pilot screen (AID 807;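 active means viability increase at or above a cutoff of the median across tested compounds plus 3 SD, cut at about 8.5% in these data, passing the limit was not always enough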;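 further: compound pretreatment 18-22 h then 72 h combined with doxorubicin; 0% = doxorubicin alone and 100% = vehicle without doxorubicin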); settings: H69AR viability with doxorubicin, CellTiter-Glo luminescence; at 10 µM; active compounds read high
[4] = viability of HCT116 without oncogenic beta-catenin – human colon tumor cells, pilot screen (AID 823;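 active means cell viability at or below a set limit in both duplicate runs, the limit being the all-compound median minus 4 SD, cut at about 23% in these data, passing the limit was not always enough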;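 further: 0% = wells killed by 20 µM Hyamine and 100% = untreated DMSO cell wells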); settings: HCT116 beta-catenin knockout viability, CellTiter-Glo, 60 h; at 10 µM; active compounds read low
[5] = viability of PTEN-null HCT116 cells – cell-based, HCT116 clonal line, CellTiter-Glo, pilot screen (AID 824;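 active means viability at or below 27.92% in each of two runs, the all-compound median minus 4 SD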;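 further: 0% = 20 µM Hyamine control and 100% = vehicle cell control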); settings: HCT116 PTEN-deleted viability, 60 h, at 10 µM, active compounds read low
[6] = RAM pathway blockade in budding yeast – dse1pr::URA3 reporter, 5-FOA selection, pilot screen (AID 869;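 active means inhibition over a set limit, the all-compound mean plus 3 SD, in both replicate runs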;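 further: 0% = DMSO wells with no growth and 100% = 10 µM 1-NA-PP1 with full growth; RAM network block rescues cells from 5-FOA so hits raise OD615 growth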); settings: S. cerevisiae dse1pr::URA3 5-FOA growth, OD615, 2 d; at 10 µM; active compounds read high; strain carries analog-sensitive mutant Cbk1 kinase
[7] = RAM signaling pathway blockade in yeast – S. cerevisiae, Pdr1DBD-CYC8 efflux-inhibited sensitized strain, primary screen (AID 1298);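 further: 0% = DMSO untreated cells without growth and 100% = 10 µM 1-NA-PP1 full growth; higher means more yeast growth rescued from 5-FOA killing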; settings: S. cerevisiae cbk1-as DSE1-URA3 strain, 5-FOA growth OD615, 2 d; at 50 µM; active compounds read high

Structure (SMILES) | growth inhibition [1] | growth inhibition [2] | viability increase [3] | viability [4] | viability [5] | inhibition [6] | RAM network inhibition [7]
CN(C)c1ccnc2sc(C(=O)NCc3ccccc3)c(N)c12 | -17.2% | 17.5% | -2.17% | 81.3% | 78.7% | 2.11% | 1.39%
COC(=O)c1cccnc1-n1c(=O)c2cccnc2n(Cc2cccc(OC)c2)c1=O | -13.7% | 4.94% | -3.24% | 101% | 92.7% | 0.47% | -1.41%
C=C(C)Cn1c(CNC(C)=O)nc2ccccc21 | -12.2% | -25.6% | -0.52% | 108% | 94.3% | 0.645% | 3.9%
CCCC(NS(=O)(=O)c1ccc(OC)cc1)C(=O)O (centres undefined) | -8.86% | -7.75% | -1.16% | 90.1% | 95.4% | 1.29% | 3.19%
CCCCOc1ccc(/C(N)=N/O)cc1 | 7.3% | 0.775% | -5.85% | 93.5% | 93.7% | 0.44% | 1.83%
O=C(Oc1ccc2c(=O)c(Cl)coc2c1)c1ccncc1 | -0.185% | 7.12% | -4.3% | 90.4% | 99.2% | 0.015% | -0.99%
CCSc1nnc(Cn2c(=O)sc3ccccc32)n1C | -8.03% | 5.23% | -0.33% | 95.7% | 96.2% | 0.71% | -0.45%
CCOC(=O)c1c(C)n(C)c2ccc(OCC(O)CN3CCCCCC3)cc12 (centres undefined) | -0.855% | -3.17% | -5.4% | 61.5% | 62.5% | 0.77% | 2.14%
CC1CCCCN1Cc1nc2c(c(=O)n(C)c(=O)n2C)n1Cc1cccc2ccccc12 (centres undefined) | -4.17% | -4.83% | -0.2% | 94.2% | 89% | 1.91% | 2.8%
CC(C)N1C(=O)C2C(c3ccccc3O)NC(C)(C(=O)O)C2C1=O (centres undefined) | 7.56% | 5.16% | -0.38% | 101% | 104% | 0.765% | 1.54%
COc1ccc(-c2cn3c(C)c(C(=O)N4CCc5ccccc5C4)sc3n2)cc1 | 0.41% | 6.71% | -7.22% | 87.6% | 84.5% | 3.01% | 4.47%
CN1CCN(c2nc3c(c(=O)n(C)c(=O)n3C)n2CCSc2nc3ccccc3s2)CC1 | -5.4% | -16.2% | -3.94% | 100% | 96.1% | 1.37% | 3.29%
COc1cccc(-c2nc(CS(=O)(=O)CC(=O)NCc3ccccc3)c(C)o2)c1 | 6.62% | 8.33% | -0.84% | 94.8% | 88.1% | 1.4% | 3.28%
O=C1C2CCCN2C(c2ccc(Br)cc2)N1c1ccc(F)cc1 (centres undefined) | -4.66% | -3.76% | -3.07% | 94.2% | 90% | 2.89% | 9.1%
Cn1cccc1Cc1nnc(SCC(=O)NC2CCCCC2)n1CCc1ccccc1 | 9.32% | 23.6% | -2.17% | 79.6% | 81.5% | 1.58% | 8.9%
COc1cccc(NC(=O)c2ccncc2)c1 | -9.44% | -11% | -3.81% | 94.3% | 100% | 1.18% | 4.2%
O=C(CSc1nnc(Cc2cc(=O)[nH]c(=O)[nH]2)n1-c1ccccc1)N1CCCCC1 | -4.77% | 5.95% | -2.54% | 99.7% | 90.4% | 1.02% | -2.08%
CN1CCN(CCCNC(=O)c2cc3c(=O)n(C)c4ccccc4c3s2)CC1 | 0.78% | -4.68% | -7.62% | 53.1% | 45.6% | 0.835% | 1.14%
Cn1c(=O)cc(N2CCc3ccccc32)[nH]c1=O | -11.7% | 2.4% | 0.37% | 90.8% | 98.1% | 1.23% | -1.11%
O=C(CNC(=O)c1ccco1)OCC(=O)c1ccccc1 | -8.55% | 3% | -1.3% | 97.3% | 94.3% | 0.98% | 0.92%
CCOC(=O)c1c(C)n(C)c2cc(Br)c(C(=O)OC)cc12 | 8.75% | -4.36% | -3.53% | 97% | 96.3% | 1.99% | 7.11%
CCN(CC)CCCNC(=O)c1cc(-c2ccc(O)cc2)on1 | -14.6% | 9.75% | -3.12% | 99.1% | 96.1% | 1.24% | 1.77%
Cc1cc(C)n2nc(S(=O)(=O)NCCc3ccccc3)nc2n1 | -6.26% | -8.79% | -0.6% | 111% | 100% | 2.72% | 1.3%
Nc1c(C(=O)NCc2cccnc2)sc(=S)n1-c1ccccc1 | 11.3% | 25.7% | -1.61% | 90.3% | 83.6% | 2.5% | 2.58%

Structure (SMILES) | growth inhibition [1] | growth inhibition [2] | viability increase [3] | viability [4] | viability [5] | inhibition [6] | RAM network inhibition [7]
COC1CCCCC1NS(=O)(=O)c1ccc(Cl)cc1 (centres undefined) | 1.43% | 2.45% | -1.67% | 93.3% | 99.6% | -0.11% | -1.18%
CCC(=O)c1ccc(N2CCN(C(=O)COc3ccc(F)cc3)CC2)c(F)c1 | -5.39% | -3.45% | -2.21% | 73.7% | 82.5% | 1.71% | 5.92%
Cc1ccc(N2C(=O)c3oc4ccccc4c(=O)c3C2c2cccnc2)nc1 (centres undefined) | -12.7% | -4.26% | 0.88% | 99.3% | 102% | 1.04% | 5.38%
O=C(Cc1ccccc1)n1nc(-c2ccccc2)nc1NCc1ccco1 | -16.6% | -14.8% | -2.03% | 99.5% | 98.1% | 1.27% | 4.38%
COc1cc(OC)cc(C(=O)Nn2cc(C(=O)N3CCN(C)CC3)c3ccccc3c2=O)c1 | -6.21% | -7.65% | -0.92% | 105% | 93.1% | 1.17% | 3.86%
O=C(NCc1ccccn1)c1ccc2ccccc2n1 | 4.58% | -7.25% | -1.47% | 111% | 102% | 1.32% | 5.32%
CCn1c2ccccc2c2nnc(SCc3cc(=O)n4ccsc4n3)nc21 | -8.94% | 8.05% | -2.35% | 93.5% | 86.3% | 1.52% | 8.94%
COc1cc2c(cc1OC)C1=C(C#N)CC/C(=N\S(=O)(=O)c3ccccc3)N1CC2 | -11.1% | -3.91% | -4.28% | 97.8% | 87.8% | 1.25% | 2.61%
COC(=O)C1C(=O)CC(C)(O)C(C(=O)OC)C1c1ccc2c(c1)OCO2 (centres undefined) | -10.3% | -17% | 0.03% | 92.3% | 98.5% | 1.74% | 0.48%
CC(C)N(Cc1ccccc1)C(=O)c1cnc2n(c1=O)CCS2 | -1.66% | -28.5% | -2.84% | 105% | 98.1% | 1.28% | 1.59%
CC1=CS/C(=C(/C#N)C(=O)N2CCOCC2)N1c1ccccc1 | -2.33% | 1.7% | -1.17% | 94.2% | 94.7% | 0.255% | 0.92%
CCOc1ccc(C2CC(c3ccc(CC)cc3)Nc3nc(N)nn32)cc1 (centres undefined) | 13.7% | 21.5% | 5.61% | 97.5% | 90.2% | 0.69% | 8.15%
Cn1c(=O)oc2cc(S(=O)(=O)Nc3cccc(F)c3)ccc21 | -14.2% | -2.1% | -0.69% | 94.3% | 89.5% | 2.04% | 5.85%
CC(c1ccccc1)C1C(C#N)=C(N)OC2=C1C(=O)CC(C)(C)C2 (centres undefined) | -6.48% | -7.79% | -5.71% | 78.4% | 78.9% | 1.78% | 25.6% (active)
COc1ccc(OC)c2c1sc(=NC(=O)C(C)C)n2C | -3.95% | 17.4% | -3.34% | 79.2% | 74.1% | 0.575% | 3%
O=C(NC(C(=O)c1ccccc1)N1CCCCC1)c1ccccc1 (centres undefined) | -8.09% | -3.47% | -2.31% | 91.2% | 98% | -0.65% | 1.67%
Cn1c(=O)[nH]c(=O)c2c1nc(CN1CCOCC1)n2Cc1ccc(F)cc1 | -6.42% | -18.4% | -3.24% | 98.5% | 93.4% | 2.65% | 2.15%
C=CCOC(=O)C1=C(C)NC(C)=C(C(=O)OCC=C)C1c1ccc(O)cc1 | -6.92% | -8.46% | -4.51% | 78.1% | 71% | 0.035% | 2.05%
O=C(c1ccc(Br)o1)N1CCN=C1SCc1cccnc1 | -14.4% | -6.34% | 2.52% | 90.4% | 87.6% | 2.11% | 3.23%
COc1ccc(NS(=O)(=O)c2ccc(NS(=O)(=O)c3ccc(C)cc3)cc2)nn1 | -13.5% | -7.58% | 1.15% | 92.9% | 96.8% | 2.95% | 4.16%
CCN(CC)S(=O)(=O)c1ccc(C2CNC(=O)C2)cc1 (centres undefined) | -6.66% | -3.95% | 1.75% | 106% | 102% | 1.48% | -0.31%
N#Cc1cn(CC(=O)NCC2CCCO2)c2ccccc12 (centres undefined) | 1.68% | -3% | -1.75% | 93.1% | 91.4% | 1.1% | 5.31%
Cc1nc2cc(-c3cccc(F)c3)nn2c(C)c1CCC(=O)NC(C)CCc1ccco1 (centres undefined) | -10.1% | -2.46% | -1.36% | 69.7% | 72.6% | 0.955% | 3.16%
